From ChEMBL document CHEMBL3044956, “Nematicidal and antifungal activities of annonaceous acetogenins from Annona squamosa against various plant pathogens” (J Agric Food Chem, 2011)
In brackets after ≈: the same amount, converted by molar mass.

Legend:
[1] = test system: Bursaphelenchus xylophilus; experiment: Nematicidal activity against second juvenile stage (J2) of Bursaphelenchus xylophilus assessed as mortality after 2 days by microtiter plate assay method (Beneficial crop Pine); type: functional; conditions: 48 h
Procedure, shortened: (§1)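 Pine wood nematodes reared on B. cinerea mycelia on PDA for 7 days at 28 °C. J2s collected in 0.01% Triton X-100 water and tested in microtiter plates. Compounds in DMSO or MeOH, solvent ≤1%; solvent-only controls. Concentrations 0.004–1 μg/mL. Mortality Abbott-corrected; LC50 by probit. Two runs, three replicates each.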

[2] = test system: Bursaphelenchus xylophilus; experiment: Nematicidal activity against second juvenile stage (J2) of Bursaphelenchus xylophilus assessed as mortality at >0.33 ug/ml after 2 days by microtiter plate assay method (Beneficial crop Pine); type: functional; procedure, shortened: as §1
Botrytis cinerea [3] = experiment: In vivo antifungal activity against Botryotinia fuckeliana infected in tomato seedlings assessed as control of tomato gray mold disease development at 125 ug/ml treated 1 day before spore inoculation measured 3-7 days after inoculation; type: functional
Procedure, shortened: (§2)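 Potted seedlings sprayed to runoff with material dissolved in MeOH and diluted in 0.025% Tween 20 (5% MeOH); controls got the Tween/MeOH solution alone. Inoculated with spores or mycelial suspension 1 day later. Infected leaf or sheath area rated 3–7 days after inoculation; % control = 100(A−B)/A. Randomized complete block design, three replicates, run in duplicate; Tukey HSD.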

Puccinia recondita [4] = experiment: In vivo antifungal activity against Puccinia recondita infected wheat seedlings assessed as reduction in wheat leaf rust disease symptoms development at 125 ug/ml treated 1 day before spore inoculation measured 7 days after inoculation; type: functional; parameters: scale not given: the % may be the effect or the level left; procedure, shortened: as §2
Blumeria hordei [5] = experiment: In vivo antifungal activity against Blumeria graminis f. sp. hordei infected barley seedlings assessed as control of barley powdery mildew disease development at 250 ug/ml treated 1 day before spore inoculation measured 3-7 days after inoculation; type: functional; procedure, shortened: as §2
Pyricularia oryzae [6] = experiment: In vivo antifungal activity against Magnaporthe oryzae infected rice seedlings assessed as control of rice blast disease development at 125 ug/ml treated 1 day before spore inoculation measured 3-7 days after inoculation; type: functional; procedure, shortened: as §2
Meloidogyne incognita [7] = experiment: Nematicidal activity against second juvenile stage (J2) of Meloidogyne incognita (root-knot nematode) assessed as mortality incubated in the dark at 28 degC after 2 days by light microscopy (benficial crop Tomato); type: functional; conditions: 48 h
Procedure, shortened: (§3)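 M. incognita eggs taken from infected tomato roots with hypochlorite and J2s hatched in Baermann funnels at 28 °C. J2s from the first 3 days kept in 0.01% Tween 20 water and used within 24 h. About 100 J2s per well; stock added 1:100 in DMSO or MeOH (≤1%). Plates kept shaking in the dark at 28 °C, scored by microscope at 1, 2 and 3 days. Mortality Abbott-corrected. Two runs, three replicates each.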

Phytophthora infestans [8] = experiment: Antifungal activity against Phytophthora infestans assessed as inhibition of radial mycelial growth at 11.11 to 900 ug/ml incubated at 20 degC for 5 to 7 days by poison plate assay; type: functional
Procedure, shortened: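 Poison-plate assay: material in MeOH added 1:100 to V8-agar at 50 °C, 2 mL per well of six-well plates, centre-inoculated with a 5 mm plug from the colony margin. Incubated at 20 °C until control growth reached the edge. Controls were 1% MeOH. Read as % inhibition of radial growth. Two runs, four replicates each. IC50 by probit.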

Phytophthora infestans [9] = experiment: Antifungal activity against Phytophthora infestans assessed as inhibition of sporangium germination incubated at 20 degC for 24 hr by light microscopy; type: functional, organism-based
Procedure, shortened: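 Sporangium germination: compounds serially diluted in MeOH (12500 to 391 μg/mL as stock series), sporangia incubated 24 h at 20 °C. About 100 sporangia per replicate scored for germination by light microscope. Experiment repeated, mean ± SD. IC50 by probit.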

Colletotrichum coccodes [10] = experiment: In vivo antifungal activity against Colletotrichum coccodes infected red pepper seedlings assessed as control of red pepper anthracnose development at 500 ug/ml treated 1 day before spore inoculation measured 3-7 days after inoculation; type: functional; procedure, shortened: as §2
Puccinia recondita [11] = experiment: In vivo antifungal activity against Puccinia recondita infected wheat seedlings assessed as reduction in wheat leaf rust disease symptoms development at 250 ug/ml treated 1 day before spore inoculation measured 7 days after inoculation; type: functional; parameters: scale not given: the % may be the effect or the level left; procedure, shortened: as §2
Rhizoctonia solani [12] = experiment: In vivo antifungal activity against Rhizoctonia solani infected rice seedlings assessed as control of rice sheath blight disease development at 125 ug/ml treated 1 day before spore inoculation measured 3-7 days after inoculation; type: functional; procedure, shortened: as §2
Botrytis cinerea [13] = experiment: In vivo antifungal activity against Botryotinia fuckeliana infected in tomato seedlings assessed as control of tomato gray mold disease development at 250 ug/ml treated 1 day before spore inoculation measured 3-7 days after inoculation; type: functional; procedure, shortened: as §2
Pyricularia oryzae [14] = experiment: In vivo antifungal activity against Magnaporthe oryzae infected rice seedlings assessed as control of rice blast disease development at 500 ug/ml treated 1 day before spore inoculation measured 3-7 days after inoculation; type: functional; procedure, shortened: as §2
Meloidogyne incognita [15] = experiment: Nematicidal activity against second juvenile stage (J2) of Meloidogyne incognita (root-knot nematode) assessed as mortality incubated in the dark at 28 degC after 1 day by light microscopy (benficial crop Tomato); type: functional; conditions: 24 h; procedure, shortened: as §3
Phytophthora infestans [16] = experiment: In vivo antifungal activity against Phytophthora infestans zoospores infected tomato seedlings assessed as control of tomato late blight disease development treated 1 day before spore inoculation measured 3 days after inoculation; type: functional, organism-based; procedure, shortened: as §2
Blumeria hordei [17] = experiment: In vivo antifungal activity against Blumeria graminis f. sp. hordei infected barley seedlings assessed as control of barley powdery mildew disease development at 125 ug/ml treated 1 day before spore inoculation measured 3-7 days after inoculation; type: functional; procedure, shortened: as §2
Rhizoctonia solani [18] = experiment: In vivo antifungal activity against Rhizoctonia solani infected rice seedlings assessed as control of rice sheath blight disease development at 250 ug/ml treated 1 day before spore inoculation measured 3-7 days after inoculation; type: functional; procedure, shortened: as §2
Colletotrichum coccodes [19] = experiment: In vivo antifungal activity against Colletotrichum coccodes infected red pepper seedlings assessed as control of red pepper anthracnose development at 125 ug/ml treated 1 day before spore inoculation measured 3-7 days after inoculation; type: functional; procedure, shortened: as §2
Colletotrichum coccodes [20] = experiment: In vivo antifungal activity against Colletotrichum coccodes infected red pepper seedlings assessed as control of red pepper anthracnose development at 250 ug/ml treated 1 day before spore inoculation measured 3-7 days after inoculation; type: functional; procedure, shortened: as §2
Botrytis cinerea [21] = experiment: In vivo antifungal activity against Botryotinia fuckeliana infected in tomato seedlings assessed as control of tomato gray mold disease development at 500 ug/ml treated 1 day before spore inoculation measured 3-7 days after inoculation; type: functional; procedure, shortened: as §2
Pyricularia oryzae [22] = experiment: In vivo antifungal activity against Magnaporthe oryzae infected rice seedlings assessed as control of rice blast disease development at 250 ug/ml treated 1 day before spore inoculation measured 3-7 days after inoculation; type: functional; procedure, shortened: as §2
Phytophthora infestans [23] = experiment: Antifungal activity against Phytophthora infestans assessed as inhibition of zoospore germination incubated in the dark at 20 degC for 24 hr by light microscopy; type: functional, organism-based
Procedure, shortened: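 Zoospores released by chilling sporangia 1 h at 4 °C, then filtered to remove sporangia. Test solution in MeOH mixed 1:100 with the suspension (1% MeOH control), loaded onto hole-slide glasses and kept humid at 20 °C for 24 h in the dark. Germinated cells counted per hole by light microscope. Experiment repeated, mean ± SD.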

Meloidogyne incognita [24] = experiment: Nematicidal activity against second juvenile stage (J2) of Meloidogyne incognita (root-knot nematode) assessed as mortality incubated in the dark at 28 degC after 3 days by light microscopy (benficial crop Tomato); type: functional; conditions: 72 h; procedure, shortened: as §3
Blumeria hordei [25] = experiment: In vivo antifungal activity against Blumeria graminis f. sp. hordei infected barley seedlings assessed as control of barley powdery mildew disease development at 500 ug/ml treated 1 day before spore inoculation measured 3-7 days after inoculation; type: functional; procedure, shortened: as §2
Rhizoctonia solani [26] = experiment: In vivo antifungal activity against Rhizoctonia solani infected rice seedlings assessed as control of rice sheath blight disease development at 500 ug/ml treated 1 day before spore inoculation measured 3-7 days after inoculation; type: functional; procedure, shortened: as §2
Puccinia recondita [27] = experiment: In vivo antifungal activity against Puccinia recondita infected wheat seedlings assessed as reduction in wheat leaf rust disease symptoms development at 500 ug/ml treated 1 day before spore inoculation measured 7 days after inoculation; type: functional; parameters: scale not given: the % may be the effect or the level left; procedure, shortened: as §2
Blumeria hordei [28] = experiment: In vivo antifungal activity against Blumeria graminis f. sp. hordei infected barley seedlings assessed as control of barley powdery mildew disease development at 100 ug/ml treated 1 day before spore inoculation measured 3-7 days after inoculation; type: functional; procedure, shortened: as §2
Blumeria hordei [29] = experiment: In vivo antifungal activity against Blumeria graminis f. sp. hordei infected barley seedlings assessed as control of barley powdery mildew disease development at 1 ug/ml treated 1 day before spore inoculation measured 3-7 days after inoculation; type: functional; procedure, shortened: as §2
Pyricularia oryzae [30] = experiment: In vivo antifungal activity against Magnaporthe oryzae infected rice seedlings assessed as control of rice blast disease development at 50 ug/ml treated 1 day before spore inoculation measured 3-7 days after inoculation; type: functional; procedure, shortened: as §2
Pyricularia oryzae [31] = experiment: In vivo antifungal activity against Magnaporthe oryzae infected rice seedlings assessed as control of rice blast disease development at 1 ug/ml treated 1 day before spore inoculation measured 3-7 days after inoculation; type: functional; procedure, shortened: as §2

CCCCCCCCCC[C@@H](O)[C@H]1CC[C@H]([C@H](O)CCCCCCCCCCCCCCC2=C[C@H](C)OC2=O)O1 (relative stereo) [REL-ANNOTEMOYIN-1]
LC50 [1]: 0.947 µg/mL

CCCCCCCCCCCC[C@@H](O)[C@H]1CC[C@H]([C@H](O)CCCCCCCCCCCCC2=C[C@H](C)OC2=O)O1 (relative stereo) [REL-SOLAMIN]
LC50 [1]: > 1 µg/mL

CCCCCCCCCC[C@H](O)[C@H]1CC[C@H]([C@H]2CC[C@H]([C@H](O)CCCCCCCCCCC3=C[C@H](C)OC3=O)O2)O1 (relative stereo) [REL-SQUAMOCIN-J]
mortality [2]: 100%
LC50 [1]: 0.025 µg/mL

CCCCCCCCCC[C@@H](O)[C@H]1CC[C@H]([C@H]2CC[C@H]([C@H](O)CCCCCCCCCCC3=C[C@H](C)OC3=O)O2)O1 (relative stereo) [REL-SQUAMOCIN-K]
mortality [2]: 100%
LC50 [1]: 0.039 µg/mL

CCCCCC[C@H](O)CCC[C@@H](O)[C@H]1CC[C@H]([C@H]2CC[C@H]([C@H](O)CCCCCCCCCCCCC3=C[C@H](C)OC3=O)O2)O1 (relative stereo) [REL-SQUAMOCIN]
Activity (Botrytis cinerea [3]): 0%
Activity (Puccinia recondita [4]): 0%
Activity (Blumeria hordei [5]): 0%
Activity (Pyricularia oryzae [6]): 0%
LC50 (Meloidogyne incognita [7]): > 100 µg/mL
growth inhibition (GI) (Phytophthora infestans [8]): 31%
IC50 (Phytophthora infestans [9]): 1.24 µg/mL (≈ 1.99 µM)
inhibition (Phytophthora infestans [9]): Dose-dependent effect
Activity (Colletotrichum coccodes [10]): 0%
Activity (Puccinia recondita [11]): 20%
Activity (Rhizoctonia solani [12]): 0%
Activity (Botrytis cinerea [13]): 0%
mortality [2]: 100%
Activity (Pyricularia oryzae [14]): 50%
LC50 (Meloidogyne incognita [15]): > 100 µg/mL
Activity (Phytophthora infestans [16]): Dose-dependent effect
Activity (Blumeria hordei [17]): 0%
Activity (Rhizoctonia solani [18]): 11.8%
LC50 [1]: 0.006 µg/mL
Activity (Colletotrichum coccodes [19]): 0%
Activity (Colletotrichum coccodes [20]): 0%
Activity (Botrytis cinerea [21]): 0%
Activity (Pyricularia oryzae [22]): 0%
IC50 (Phytophthora infestans [23]): 3.05 µg/mL (≈ 4.9 µM)
inhibition (Phytophthora infestans [23]): Dose-dependent effect
LC50 (Meloidogyne incognita [24]): 54.9 µg/mL (≈ 88.1 µM)
Activity (Blumeria hordei [25]): 0%
Activity (Rhizoctonia solani [26]): 0%
Activity (Puccinia recondita [27]): 83.3%

CCCCNC(=O)n1c(NC(=O)OC)nc2ccccc21 [BENOMYL]
Activity (Blumeria hordei [28]): 100%
Activity (Blumeria hordei [29]): 75%

CN(CC[C@H](N)CC(=O)N[C@H]1CC[C@H](n2ccc(N)nc2=O)O[C@@H]1C(=O)O)C(=N)N [BLASTADIN S]
Activity (Pyricularia oryzae [30]): 100%
Activity (Pyricularia oryzae [31]): 65.5%
